Reference: ChEMBL document CHEMBL1154490, “Novel linear triaryl guanidines, N-substituted guanidines and potential prodrugs as antiprotozoal agents” (Eur J Med Chem, 2008)
Active and inactive are the calls of the source. No cut-off for these calls is given here.

Experiments:
[1] = test system: Trypanosoma brucei rhodesiense; assay: Antiprotozoal activity against Trypanosoma brucei rhodesiense STIB900 bloodstream form after 72 hrs by alamar blue assay; type: functional, organism-based
Plasmodium falciparum = assay: Antiprotozoal activity against chloroquine and pyrimethamine-resistant Plasmodium falciparum K1 after 72 hrs by [3H]hypoxanthine uptake; type: functional, organism-based
L6 = assay: Cytotoxicity against rat L6 cells after 72 hrs by alamar blue assay; type: cell-based; details: L6, 72 h
Method in brief: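 Cultured L6 rat myoblasts exposed to compound; viability read by the same Alamar Blue procedure used for the STIB900 trypanosome assay; duplicate determinations.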

[2] = test system: Trypanosoma brucei rhodesiense; assay: Antitrypanosomal activity against Trypanosoma brucei rhodesiense STIB900 infected in mouse assessed as average survival days at 25 mg/kg, ip administered on day 3 to 6 after infection; type: functional; details: route intraperitoneal
[3] = test system: Trypanosoma brucei rhodesiense; assay: Antitrypanosomal activity against Trypanosoma brucei rhodesiense STIB900 infected in mouse assessed as parasite-free survival at 25 mg/kg, ip administered on day 3 to 6 after infection measured on day 60; type: functional, organism-based; set-up: dose 25 mg/kg
[4] = Binding affinity to poly(dA-dT)2 DNA assessed as change in thermal melting temperature administered at compound to DNA ratio of 0.3 by thermistor analysis
Method in brief: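 Thermal melting of poly(dA-dT)2 in CAC 10 buffer (cacodylic acid 10 mM, EDTA 1 mM, NaCl 100 mM, pH 7.0), 1 cm quartz cuvettes, temperature raised 0.5 C/min. DNA quantified by A260. Compound:DNA 0.3 mol/mol, compound-free DNA as control. ΔTm reproducible within 0.5 C.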

[5] = test system: Trypanosoma brucei rhodesiense; assay: Antitrypanosomal activity against Trypanosoma brucei rhodesiense STIB900 infected in mouse assessed as parasite-free survival at 20 mg/kg, ip administered on day 3 to 6 after infection measured on day 60; type: functional, organism-based; set-up: dose 20 mg/kg
Method in brief: (§1)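 STIB900 acute mouse infection model with four infected mice per group. Parent compounds were given intraperitoneally and prodrugs orally, once daily for 4 days. Read-outs were the number of mice alive and parasite-free at day 60, and average days of survival.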

[6] = test system: Trypanosoma brucei rhodesiense; assay: Antitrypanosomal activity against Trypanosoma brucei rhodesiense STIB900 infected in mouse assessed as average survival days at 20 mg/kg, ip administered on day 3 to 6 after infection; type: functional; details: route intraperitoneal
[7] = test system: Trypanosoma brucei rhodesiense; assay: Antitrypanosomal activity against Trypanosoma brucei rhodesiense STIB900 infected in mouse assessed as average survival days at 25 mg/kg, po administered on day 3 to 6 after infection; type: functional
[8] = test system: Trypanosoma brucei rhodesiense; assay: Antitrypanosomal activity against Trypanosoma brucei rhodesiense STIB900 infected in mouse assessed as parasite-free survival at 25 mg/kg, po administered on day 3 to 6 after infection measured on day 60; type: functional, organism-based; set-up: dose 25 mg/kg; method in brief: as §1

Structure (SMILES)	IC50 [1] [nM]	IC50 (Plasmodium falciparum) [nM]	IC50 (L6) [nM]	Activity [2] [days]	Activity [3]	ΔTm [4] [°C]	Activity [5]	Activity [6] [days]	Activity [7] [days]	Activity [8]
CCOC(=O)/N=C(/Nc1ccc(-c2ccc(-c3ccc(N/C(=N/C(=O)OCC)NC(C)C)cn3)cc2)nc1)NC(C)C	8200	2.9	> 135000							
CCOC(=O)/N=C(\NC)Nc1ccc(-c2ccc(-c3ccc(N/C(=N/C(=O)OCC)NC)cn3)cc2)nc1	17800	2.6	> 169000	7.75	inactive					
CC(C)NC(=N)Nc1ccc(-c2ccc(-c3ccc(NC(=N)NC(C)C)cn3)cc2)nc1	11900	393	89700			8.1				
N=C(N)Nc1ccc(-c2ccc(-c3ccc(NC(=N)N)cc3)cc2)cc1	18	27	25400			14.2	inactive	>54.5		
CNC(=N)Nc1ccc(-c2ccc(-c3ccc(NC(=N)NC)cc3)cc2)cc1	18	7	65100			13	inactive	>56		
CC(C)NC(=N)Nc1ccc(-c2ccc(-c3ccc(NC(=N)NC(C)C)cc3)cc2)cc1	530	14	21900			9.3				
CNC(=N)Nc1ccc(-c2ccc(-c3ccc(NC(=N)NC)cn3)cc2)nc1	134	54	> 161000			10.2	inactive	>47		
CCOC(=O)/N=C(/Nc1ccc(-c2ccc(-c3ccc(N/C(=N/C(=O)OCC)NC(C)C)cc3)cc2)cc1)NC(C)C	14200	4.5	5300							
CCOC(=O)/N=C(\NC)Nc1ccc(-c2ccc(-c3ccc(N/C(=N/C(=O)OCC)NC)cc3)cc2)cc1	7500	8.9	5700						20.25	inactive
CCOC(=O)/N=C(\N)Nc1ccc(-c2ccc(-c3ccc(N/C(N)=N/C(=O)OCC)cc3)cc2)cc1	142000	1.7	> 181000						20.25	inactive
CCOC(=O)/N=C(\N)Nc1ccc(-c2ccc(-c3ccc(N/C(N)=N/C(=O)OCC)cn3)cc2)nc1	61000	1.9	> 181000							inactive
N=C(N)Nc1ccc(-c2ccc(-c3ccc(NC(=N)N)cn3)cc2)nc1	169	151	152000			9.2	inactive	8.5		
N=C(N)c1ccc(-c2ccc(-c3ccc(C(=N)N)cc3)cc2)cc1		1				18.2	inactive	29		
